Assay outcomes deposited in PubChem BioAssay by The Scripps Research Institute Molecular Screening Center.
Most compounds without a hit are left out; they make up all but 1.4% or so of the library.
HTRA1 inhibitor: HTRA1 (human) protease inhibition; recombinant HTRA1, FP-rhodamine activity-based probe, fluorescence polarization; inhibition, % at 5.96 µM; Q92743; AID 504803; 340,000 tested, 0.5% active; in the data active = inhibition above about 36%;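 also: 0% = enzyme with DMSO and 100% = wells lacking enzyme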
SIAE primary: inhibitors of human sialic acid acetylesterase SIAE. Q9HAT2. SIAE FP-Rh probe binding, fluorescence polarization. inhibition, % at 9.66 µM. 370,000 tested, 0.69% active. AID 1053197;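 active = inhibition above a cutoff: mean of compounds within the control limits plus 3 SD of those, cut at about 17% in these data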;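 also: 0% = plate median of compound wells and 100% = probe without SIAE protein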
RBBP9 inh: human RBBP9 hydrolase inhibition | O75884 | recombinant RBBP9, FP-Rh probe fluorescence polarization | inhibition, % at 7.94 µM | 220,000 tested, 0.2% active | AID 1515;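 active = inhibition above the campaign mean of all tested compounds plus 3 SD, cut at about 14% in these data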;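 also: plate controls were DMSO wells with RBBP9 for no effect and wells lacking RBBP9 protein for full effect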
Target sequence (O75884 whole entry, looked up): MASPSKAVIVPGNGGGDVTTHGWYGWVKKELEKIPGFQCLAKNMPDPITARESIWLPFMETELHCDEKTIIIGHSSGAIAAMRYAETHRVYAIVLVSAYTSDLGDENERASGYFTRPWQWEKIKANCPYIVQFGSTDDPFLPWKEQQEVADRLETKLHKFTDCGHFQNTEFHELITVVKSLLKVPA
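System: RBBP9 protein | Quantity: 2.5 µM RBBP9 dispensing solution, before mixing | Reagent: FP-Rh probe, 375 nM dispensing solution | Timing: Enzyme-compound preincubation 30 min, then probe labeling 45 min, 25 °C | Measured by: Fluorescence polarization | Read-out: % inhibition | Replication: One well per compound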
ABHD4 inh: inhibits mouse alpha/beta hydrolase domain 4. Q8VD66. purified mABHD4, FP-Rh probe fluorescence polarization. inhibition, % at 8.92 µM. 370,000 tested, 0.54% active;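 active = inhibition exceeding the mean over every tested compound plus 3 SD, cut at about 30% in these data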;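 also: 0% = plate median of compound wells and 100% = S159A mutant with DMSO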
Target sequence (Q8VD66 whole entry, looked up, the tested form may be a part): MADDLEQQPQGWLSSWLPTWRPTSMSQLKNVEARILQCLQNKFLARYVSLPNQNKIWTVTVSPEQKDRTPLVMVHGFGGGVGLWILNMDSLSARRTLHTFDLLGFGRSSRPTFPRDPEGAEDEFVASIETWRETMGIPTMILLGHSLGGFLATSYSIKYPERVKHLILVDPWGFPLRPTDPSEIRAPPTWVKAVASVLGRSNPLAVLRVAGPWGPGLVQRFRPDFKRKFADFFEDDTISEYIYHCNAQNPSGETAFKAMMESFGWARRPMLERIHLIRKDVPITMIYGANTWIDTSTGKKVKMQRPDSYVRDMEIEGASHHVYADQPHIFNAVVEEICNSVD
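Doses – 8.92 µM, single dose · Material – wild-type mouse ABHD4 protein · Replication – single well per compound (singlicate) · Measure – percent inhibition of probe binding, normalized to plate controls · Schedule – 45 min compound pre-incubation plus 60 min probe step, 25 °C · Detection – fluorescence polarization with parallel and perpendicular emission, 525/598 nm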
HTRA1 inh conf: HTRA1 (human) inhibition, confirmation. shares compounds with HTRA1 inhibitor. recombinant HTRA1, FP-rhodamine activity-based probe, fluorescence polarization. inhibition, % at 5.96 µM. 1,600 tested, 66% active. AID 540248;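 active = mean inhibition over three repeats above a set limit taken from the earlier primary screen, cut at about 37% in these data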;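 also: 0% = HTRA1 with DMSO and 100% = wells lacking HTRA1; inhibitors block probe binding so polarization drops and inhibition rises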
Numbers without * were called inactive; . = no result shown.

SMILES	HTRA1 inhibitor	SIAE primary	RBBP9 inh	ABHD4 inh	HTRA1 inh conf
CCCNC(=O)CN1C(=O)COc2ccc(S(=O)(=O)N3CC(C)CC(C)C3)cc21 (configuration not stated)	3	4	.	-6	.
CCOc1ccccc1N1CCN(Cc2cccc(OC)c2O)CC1	9	-5	4	0	.
O=C(Oc1ccc(Cl)c2cccnc12)c1cccnc1	71*	8	.	2	82*
Cn1cnnc1SCC(=O)Nc1ccc(S(=O)(=O)N2CCCC2)cc1	-2	-2	3	3	.
Cc1ccc(/C=C2\SC(=S)N(CCCC(=O)NNC(=O)c3ccccc3O)C2=O)cc1	37*	8	-4	9	53*
CCCCC(=O)NC(c1ccccc1OC)c1ccc2cccnc2c1O (configuration not stated)	60*	14	-1	11	52*
CCN(CC(=O)Nc1ccc(C(C)=O)cc1)CC(=O)Nc1ccc2c(c1)OCCO2	-4	6	.	14	.
COC(=O)C=C1CCC2C3CCC4=CC(=O)C(Br)CC4(C)C3C(=O)CC12C (configuration not stated)	-3	6	.	6	.
Cc1ccccc1N=Cc1cccc(O)c1O	49*	.	-8	.	32
O=C(O)C1=C2C(=O)Nc3cccc(c32)C2(C1)C(=O)Nc1ccccc12 (configuration not stated)	37*	9	.	33*	12
Oc1ccc(-c2nc3ccc4ccccc4c3c3c2CCC3)cc1O	41*	-2	-23	15	56*
CCCCC(=O)NC(c1ccc(N(C)C)cc1)c1ccc2cccnc2c1O (configuration not stated)	46*	14	.	20	61*
CC(=O)c1ccc(NC(=O)N2CCN(c3cccc(Cl)c3)CC2)cc1	-12	-7	2	-9	.
CCOC(=O)c1cc2c(=Cc3ccc(N(C)C)cc3)c3ccccc3n2[n+]1C	46*	-45	.	-68	2
COC(=O)[C@]12C[C@H](CC(=O)NCCCN3CCCC3=O)C(=O)N(Cc3ccc(Cl)cc3Cl)C1=C[C@H](C(C)C)O[C@@H]2C1CC1	.	-1	.	6	.
CC1Cc2ccccc2N1CC(=O)N(C)c1c(N)n(Cc2ccccc2)c(=O)[nH]c1=O (configuration not stated)	43*	-11	.	8	2
CCOC(=O)C1Nc2ccc(OC(F)(F)F)cc2C2C=CCC12 (configuration not stated)	58*	6	.	11	55*
O=C(O)c1nc(-c2ccccc2)c(C(=O)NC2CC2)[nH]1	.	-6	.	6	.
CC1(OC(=O)C2CCCC2)C(=O)C=C2C=C(c3ccsc3)N(CCc3c[nH]c4ccccc34)C=C2C1=O (configuration not stated)	36*	.	.	.	17
CC(C)C(=O)NC(c1cccs1)c1cc([N+](=O)[O-])c2cccnc2c1O (configuration not stated)	38*	.	0	.	37*
Nc1ncnc2c1ncn2[C@@H]1O[C@H](C(=O)N[C@@H](CCc2ccccc2)C(=O)N2CCN(C(=O)N3CCCCC3)CC2)[C@@H](O)[C@H]1O	.	2	.	3	.
O=C(CNC(=O)c1cccs1)Nc1ccncc1	2	4	.	-6	.
COc1ccc2c(c1)CN1C(=O)N(C3CCCC3)S(=O)(=O)CC21 (configuration not stated)	.	-8	.	6	.
Cc1cc(N=Nc2ccc(C)c(N=Nc3cc(C)c(N)cc3N)c2)c(N)cc1N	77*	11	13	27	74*
CCOc1ccc2nc3cc(N=Nc4ccc(N)nc4N)ccc3c(N)c2c1	47*	.	.	.	70*
SMILES	HTRA1 inhibitor	SIAE primary	RBBP9 inh	ABHD4 inh	HTRA1 inh conf
CCOc1ccc(/C=C/C(=O)c2cc(Br)ccc(=O)c2O)cc1	51*	16	-8	23	44*
F[B-](F)(F)c1cc2cc(Br)ccc2s1	3	.	.	.	.
FC(F)(F)c1cnc(NNC(=S)Nc2ccc(Cl)cc2)c(Cl)c1	49*	8	-7	14	54*
COC(=O)C1=C(N)Oc2cc(C)n(CC3CCCO3)c(=O)c2C1c1ccccc1OC (configuration not stated)	5	6	0	0	.
O=C(NS(=O)(=O)Nc1ccc(Cl)cc1)c1c[nH]c2ccccc12	-3	4	.	1	.
Nc1cc(N)c(OCC(F)(F)F)cc1OCC(F)(F)F	48*	.	-4	.	34
COc1ccc(-c2nc3ncccc3o2)cc1NC(=O)c1ccco1	0	1	.	-5	.
CC(=O)NC12CC3CC(C1)CC(C(=O)N1CCN(S(=O)(=O)c4ccc(C(C)C)cc4)CC1)(C3)C2	-7	9	.	-2	.
O=C(Cc1cccs1)N=Nc1c(O)[nH]c2ccc(Br)cc12	-4	-18	-2	2	.
Cc1cc(C)nc(Nc2ccc(N3CCCC3)cc2)n1	40*	1	-1	18	40*
C=CCn1c(C)cc(-c2csc(N)n2)c1C	60*	8	-2	20	31
COc1ccccc1NS(=O)(=O)c1cc(N)ccc1N1CCOCC1	37*	6	.	3	-13
Cc1ccc(N=Nc2ccc(O)c3ncccc23)cc1	50*	3	6	16	70*
O=C(CCN1CCN(c2ccccc2)CC1)N/N=C/c1ccc(O)c(O)c1O	47*	12	10	24	37*
COC(=O)C(Cc1c[nH]c2ccccc12)NC(C)=O (configuration not stated)	7	2	0	12	.
COc1cc(C(C)=O)ccc1OCC(=O)Nc1ccc(C)c(S(=O)(=O)N2CCCCCC2)c1	-32	-24	.	-17	.
Cc1ccc(NC(=S)NNc2ncc(C(F)(F)F)cc2Cl)cc1	38*	1	7	8	36
CC(C)N1CC2(CC(c3ccccc3F)=NO2)CN1C(=O)c1ccc(C(C)(C)C)cc1 (configuration not stated)	-25	-2	.	6	.
Cc1cc2ccccc2n1CCNC(=O)C1CCCCC1	36*	-6	3	12	1
NC(=O)c1cc2c3ccccc3ccn2c1-c1ccccc1	42*	6	1	-6	29
Cc1ccc(/C=C2\SC(=S)N(CCC(=O)NNC(=O)c3ccccc3O)C2=O)cc1	38*	6	.	13	59*
Cc1ccc2nc(-c3ccccn3)[nH]c2c1	42*	1	.	7	33
CCCCNC(=O)C1(C)CCCCN1Cc1ccc2ccccc2c1 (configuration not stated)	.	10	.	0	.
Cc1cc(C)cc(-n2c(C)c3c(C)nnc(C)c3c2C)c1	40*	4	-1	-6	12
CC(C)CC(=O)NC(c1cccs1)c1ccc2cccnc2c1O (configuration not stated)	43*	.	-3	.	38*
CC1S/C(=N/N=C/c2cccc([N+](=O)[O-])c2)NC1=O (configuration not stated)	4	0	0	-6	.
CCN(CCNCC(O)COCc1ccc(Cl)cc1)c1cccc(C)c1 (configuration not stated)	10	5	-2	18	.
CC1(C)CC(=O)c2cc(O)ccc2O1	3	6	-2	1	.
